What is called IC50 is the concentration that inhibits the measured activity by half. Low values mean greater potency in that assay, high ones weaker potency in that assay. One may read the Ki as the equilibrium dissociation constant of an inhibitor or competing ligand from its target.

For data set [1], the target named is T1, rCPT-2 (Rattus norvegicus, UniProt P18886).
T1 sequence (P18886 26-658): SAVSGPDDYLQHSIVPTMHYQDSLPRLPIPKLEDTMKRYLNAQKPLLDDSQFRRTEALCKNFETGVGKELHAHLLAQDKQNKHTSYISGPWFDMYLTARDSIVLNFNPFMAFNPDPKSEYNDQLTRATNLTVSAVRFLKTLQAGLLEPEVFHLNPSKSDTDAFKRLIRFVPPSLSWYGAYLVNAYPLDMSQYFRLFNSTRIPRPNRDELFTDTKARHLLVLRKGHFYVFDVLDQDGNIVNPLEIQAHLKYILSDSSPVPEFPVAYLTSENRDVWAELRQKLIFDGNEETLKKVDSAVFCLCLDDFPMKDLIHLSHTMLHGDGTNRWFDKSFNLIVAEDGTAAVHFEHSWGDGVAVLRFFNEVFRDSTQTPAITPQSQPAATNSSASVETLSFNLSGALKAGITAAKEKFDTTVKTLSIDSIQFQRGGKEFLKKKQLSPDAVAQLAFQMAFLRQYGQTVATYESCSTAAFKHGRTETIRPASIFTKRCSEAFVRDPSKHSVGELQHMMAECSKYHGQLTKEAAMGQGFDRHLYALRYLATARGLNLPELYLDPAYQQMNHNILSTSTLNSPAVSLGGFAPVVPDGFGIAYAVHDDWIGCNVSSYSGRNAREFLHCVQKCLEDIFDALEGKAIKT
Kind of data set: Differential scanning calorimetry. It counts as binding. An outline of the steps: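 Thermal unfolding was run by DSC at a scan rate of 30 °C/h. The reference cell held buffer, with a buffer–buffer blank as baseline. Transition midpoints were read from the curves.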
(DSC measures the heat that a sample takes up or gives off during a temperature scan.)

For data set [2], the target named is T1, rCPT-2. Put plainly: rCPT-2 activity assay, spectrophotometric with DTNB. It counts as biochemical. As to conditions: diluted lysate, 30 °C, reverse reaction, no additional β-OG. An outline of the steps:
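The reverse reaction was run at 30 °C with crude Pichia pastoris lysate (30 nM enzyme) in 25 mM Tris–HCl pH 7.4, 120 mM KCl and 1 mM EDTA, without added β-OG. Substrates were 500 μM carnitine and 80 μM palmitoyl-CoA. Released CoA-SH was detected with DTNB by absorbance at 410 nm (ε 13,600 M−1 cm−1). Inhibitors were titrated from 10 mM DMSO stocks.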

Data set [3] addresses T1, rCPT-2. Kind of data set: Binding site by X-ray crystallography and manual docking. Conditions: crystal structures and docking models. An outline of the steps:
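Crystals were cryo-protected or oil-exchanged, flash frozen, and data collected at 100 K. Ligands were placed by manual modelling into the structure, then energy-minimised with protein atoms constrained.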

Data set [4] has as its target T1, rCPT-2. Kind of data set: Isothermal titration calorimetry. The data set is classed as binding. A digest of the protocol:
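Inhibitor (100–300 μM, from 10 mM DMSO stock, in identical buffer) was injected in 10 μL steps. ΔH0, K and n came from a 1:1 fit, with ΔG0 and ΔS0 calculated. ΔCp0 came from runs at several temperatures. Proton transfer was tested with HEPES, Bicine or Tris buffers at pH 8 and 10 °C, fitting ΔHobs against buffer ionization enthalpy by linear regression.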

The nature of data set [5]: ITC demicellization of β-OG with and without co-dissolved inhibitor. It counts as physicochemical. Conditions: for CMC / TΔSmic0 / ΔGmic0 / ΔHmic0: absence of rCPT-2. A digest of the protocol:
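Syringe held 300 mM β-OG with 1% or 7.5% (v/v) DMSO, with or without 0.75 mM inhibitor, in 25 mM Tris/HCl pH 8, 150 mM NaCl, 2 mM TCEP, degassed 10 min. Injected stepwise into buffer. Initial constant heats gave ΔHdemic0 (ΔHmic0 of opposite sign). Curves simulated with a cooperative association model. CMC taken as midpoint, ΔGmic0 = RT lnCMC, ΔCp0 from linear fits of ΔHmic0 versus temperature.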

Data set [6] has as its target T1, rCPT-2. As to conditions: octanoyl-CoA as substrate, competitive; cited from earlier work.
For data set [7] the following is noted: cited from earlier work.

Read-outs that look alike come from different tables or passages of the source.

On to `CCCCCCCCCCCCCCNC(=O)N[C@H](CC(=O)[O-])C[N+](C)(C)C` [Inhibitor 4, reference compound], for which the “midpoint of the thermal unfolding transition of rCPT-2” value in data set [1] (14 μM rCPT-2, 100 μM inhibitor) was 49.8 °C. Also, the “total unfolding enthalpy of rCPT-2” value in data set [1] (interval 30–55 °C, protein in excess of inhibitor) turned out to be 1270 kcal/mol. Further, in data set [1] (with versus without inhibitor), the “stability increase of rCPT-2” value is about 3 °C. In data set [2], this compound showed an IC50 of 0.38 µM. In addition, in data set [3], the “rCPT-2 (binding site)” value is listed as “Acylcarnitine site”. In data set [4] (ITC, 10 °C, 25 mM Tris/HCl pH 8, 1% β-OG, 1% DMSO), this compound registered a Kd of 10.5 ± 3.3 µM. Besides, in data set [4] (ITC, 10 °C, Tris/HCl pH 8), the “TΔS^0” value was -3.3 ± 0.5 kcal/mol, the “ΔG^0” value is -6.5 ± 0.3 kcal/mol and the “ΔH^0” value was -9.8 ± 0.7 kcal/mol. In addition, in data set [4] (ITC, 37 °C, Tris/HCl pH 8), the Kd amounted to 20 µM, the “TΔS^0” value was -3.7 kcal/mol, the “ΔG^0” value was -5.9 kcal/mol and the “ΔH^0” value was -9.5 kcal/mol. The “sign of the reaction enthalpy” value in data set [4] (Tris/HCl pH 8) is reported as “exothermic”. In addition, the “molar heat capacity change ΔCp0 of binding” value in data set [4] (Tris/HCl pH 8, temperature dependence of ΔH^0) worked out at 11 cal/mol K. Also, the Kd in data set [4] (read-out: dissociation constants determined by ITC) stood at 20 µM. For the same compound, the “effect on the CMC of β-OG” value in data set [5] (7.5% (v/v) DMSO, compared to β-OG alone) was “slightly increase”. In data set [5] (14 °C), this compound showed a CMC of 35.1 mM, a TΔSmic0 of 3.26 kcal/mol and a ΔGmic0 of -1.90 kcal/mol. In data set [5] (25 °C), this compound gave a CMC of 31.3 mM, a TΔSmic0 of 2.92 kcal/mol, a ΔGmic0 of -2.04 kcal/mol and a ΔHmic0 of 0.88 kcal/mol. Further, in data set [5] (30 °C), the CMC is 31.0 mM, the TΔSmic0 is 2.66 kcal/mol, the ΔGmic0 was -2.08 kcal/mol and the ΔHmic0 is recorded as 0.57 kcal/mol. Moreover, in data set [5] (45 °C), the CMC is 31.0 mM, the TΔSmic0 is on record as 1.74 kcal/mol, the ΔGmic0 was -2.19 kcal/mol and the ΔHmic0 is -0.45 kcal/mol.
Consider `CCCCCCCCO[C@@H]1O[C@H](CO)[C@@H](O)[C@H](O)[C@H]1O` [β-OG, β-octyl glucoside], for which, in data set [6], the Ki is 15000 µM. Moreover, in data set [5] (14 °C), the CMC is on record as 32.8 mM, the TΔSmic0 turned out to be 3.27 kcal/mol, the ΔGmic0 was -1.94 kcal/mol and the ΔHmic0 was 1.33 kcal/mol. In data set [5] (30 °C), the CMC is 27.8 mM, the TΔSmic0 is on record as 2.75 kcal/mol, the ΔGmic0 was -2.15 kcal/mol and the ΔHmic0 was determined as 0.60 kcal/mol. In data set [5] (37 °C), the CMC is reported as 28.6 mM, the TΔSmic0 was 2.34 kcal/mol, the ΔGmic0 is -2.18 kcal/mol and the ΔHmic0 was 0.16 kcal/mol. The compound also showed a ΔHmic0 in data set [5] (45 °C) of -0.54 kcal/mol. Besides, the “molar heat capacity change of micelle formation ΔCp0” value in data set [5] (slopes of ΔHmic0 versus temperature, with and without inhibitors) is on record as −60 to −90 cal/mol K.
As to cinnamycin, in data set [7], the “binding constants of the PE–cinnamycin complex, times smaller in the β-OG environment” value is given as 10–100 times and the “free energy of binding ΔG^0, less negative in β-OG micelles than in the aqueous phase” value was 1 to 2.5 kcal/mol.

The values above are taken from publication PMC3668529 (FEBS Open Bio, 2013).
